Data reported in ChEMBL document CHEMBL4390639, “Design, Synthesis, and Biological Evaluation of Novel Allosteric Protein Disulfide Isomerase Inhibitors” (J Med Chem, 2019).
Calls of active or inactive are those of the source. The rule behind the calls is not given here.

Assays:
A 172 [1] = assay: Induction of morphological changes in human A172 cells assessed as formation of lipid vesicles around nucleus at 17 uM measured after 48 hrs by Giemsa-staining based microscopic analysis; format: functional, cell-based
U-87 MG [2] = assay: Up regulation of HSPH1 gene expression in human U87MG cells at 10 uM incubated for 4 hrs followed by bromouridine addition during last 30 mins of incubation by TRIzol-reagent based Bru-Seq analysis relative to control; format: functional, U-87MG ATCC
Method in brief: (§1)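 U87MG cells exposed to compound or DMSO vehicle for 4 h, with 2 mM bromouridine added for the final 30 min. Total RNA isolated with TRIzol; Bru-labelled nascent RNA captured on anti-BrdU antibody-conjugated magnetic beads and sequenced. Transcript abundance expressed as RPKM relative to DMSO. Experiment performed once.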

U-87 MG [3] = assay: Up regulation of SESN2 gene expression in human U87MG cells at 10 uM incubated for 4 hrs followed by bromouridine addition during last 30 mins of incubation by TRIzol-reagent based Bru-Seq analysis relative to control; format: functional, U-87MG ATCC; method in brief: as §1
U-87 MG [4] = assay: Down regulation of CHSY3 gene expression in human U87MG cells at 10 uM incubated for 4 hrs followed by bromouridine addition during last 30 mins of incubation by TRIzol-reagent based Bru-Seq analysis relative to control; format: functional, U-87MG ATCC
U-87 MG [5] = assay: Down regulation of ZNF404 gene expression in human U87MG cells at 10 uM incubated for 4 hrs followed by bromouridine addition during last 30 mins of incubation by TRIzol-reagent based Bru-Seq analysis relative to control; format: functional, U-87MG ATCC; method in brief: as §1
U-87 MG [6] = assay: Up regulation of INHBA gene expression in human U87MG cells at 10 uM incubated for 4 hrs followed by bromouridine addition during last 30 mins of incubation by TRIzol-reagent based Bru-Seq analysis relative to control; format: functional, U-87MG ATCC; method in brief: as §1
U-87 MG [7] = assay: Down regulation of SLITRK5 gene expression in human U87MG cells at 10 uM incubated for 4 hrs followed by bromouridine addition during last 30 mins of incubation by TRIzol-reagent based Bru-Seq analysis relative to control; format: functional, U-87MG ATCC
Method in brief: (§2)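 Nascent transcription (Bru-seq) in U87MG cells: treatment at 10 μM for 4 h, with 2 mM bromouridine added for the final 30 min. Total RNA isolated with TRIzol; Bru-labelled RNA captured using anti-BrdU antibody on magnetic beads, then sequenced. Transcript traces reported as RPKM compared with DMSO-treated cells. Single experiment.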

U-87 MG [8] = assay: Down regulation of ST8SIA4 gene expression in human U87MG cells at 10 uM incubated for 4 hrs followed by bromouridine addition during last 30 mins of incubation by TRIzol-reagent based Bru-Seq analysis relative to control; format: functional, U-87MG ATCC; method in brief: as §2
U-87 MG [9] = assay: Down regulation of HLA-DQB1 gene expression in human U87MG cells at 10 uM incubated for 4 hrs followed by bromouridine addition during last 30 mins of incubation by TRIzol-reagent based Bru-Seq analysis relative to control; format: functional, U-87MG ATCC
U-87 MG [10] = assay: Down regulation of DUT gene expression in human U87MG cells at 10 uM incubated for 4 hrs followed by bromouridine addition during last 30 mins of incubation by TRIzol-reagent based Bru-Seq analysis relative to control; format: functional, U-87MG ATCC
U-87 MG [11] = assay: Up regulation of HSPA4L gene expression in human U87MG cells at 10 uM incubated for 4 hrs followed by bromouridine addition during last 30 mins of incubation by TRIzol-reagent based Bru-Seq analysis relative to control; format: functional, U-87MG ATCC; method in brief: as §1
U-87 MG [12] = assay: Down regulation of HIST1H2BC gene expression in human U87MG cells at 10 uM incubated for 4 hrs followed by bromouridine addition during last 30 mins of incubation by TRIzol-reagent based Bru-Seq analysis relative to control; format: functional, U-87MG ATCC
U-87 MG [13] = assay: Down regulation of MYBL1 gene expression in human U87MG cells at 10 uM incubated for 4 hrs followed by bromouridine addition during last 30 mins of incubation by TRIzol-reagent based Bru-Seq analysis relative to control; format: functional, U-87MG ATCC; method in brief: as §2
U-87 MG [14] = assay: Down regulation of LYPD6 gene expression in human U87MG cells at 10 uM incubated for 4 hrs followed by bromouridine addition during last 30 mins of incubation by TRIzol-reagent based Bru-Seq analysis relative to control; format: functional, U-87MG ATCC
U-87 MG [15] = assay: Up regulation of HSPA6 gene expression in human U87MG cells at 10 uM incubated for 4 hrs followed by bromouridine addition during last 30 mins of incubation by TRIzol-reagent based Bru-Seq analysis relative to control; format: functional, U-87MG ATCC; method in brief: as §1
U-87 MG [16] = assay: Up regulation of BAG3 gene expression in human U87MG cells at 10 uM incubated for 4 hrs followed by bromouridine addition during last 30 mins of incubation by TRIzol-reagent based Bru-Seq analysis relative to control; format: functional, U-87MG ATCC; method in brief: as §1
U-87 MG [17] = assay: Up regulation of DNAJB1 gene expression in human U87MG cells at 10 uM incubated for 4 hrs followed by bromouridine addition during last 30 mins of incubation by TRIzol-reagent based Bru-Seq analysis relative to control; format: functional, U-87MG ATCC; method in brief: as §1
U-87 MG [18] = assay: Up regulation of NMRAL2P gene expression in human U87MG cells at 10 uM incubated for 4 hrs followed by bromouridine addition during last 30 mins of incubation by TRIzol-reagent based Bru-Seq analysis relative to control; format: functional, U-87MG ATCC; method in brief: as §2
U-87 MG [19] = assay: Up regulation of NR4A1 gene expression in human U87MG cells at 10 uM incubated for 4 hrs followed by bromouridine addition during last 30 mins of incubation by TRIzol-reagent based Bru-Seq analysis relative to control; format: functional, U-87MG ATCC; method in brief: as §1
U-87 MG [20] = assay: Down regulation of HIST1H4B gene expression in human U87MG cells at 16 uM incubated for 4 hrs followed by bromouridine addition during last 30 mins of incubation by TRIzol-reagent based Bru-Seq analysis relative to control; format: functional, U-87MG ATCC
U-87 MG [21] = assay: Down regulation of KIAA0040 gene expression in human U87MG cells at 16 uM incubated for 4 hrs followed by bromouridine addition during last 30 mins of incubation by TRIzol-reagent based Bru-Seq analysis relative to control; format: functional, U-87MG ATCC
U-87 MG [22] = assay: Up regulation of OSGIN1 gene expression in human U87MG cells at 16 uM incubated for 4 hrs followed by bromouridine addition during last 30 mins of incubation by TRIzol-reagent based Bru-Seq analysis relative to control; format: functional, U-87MG ATCC; method in brief: as §1
U-87 MG [23] = assay: Up regulation of AC087672.3 gene expression in human U87MG cells at 16 uM incubated for 4 hrs followed by bromouridine addition during last 30 mins of incubation by TRIzol-reagent based Bru-Seq analysis relative to control; format: functional, U-87MG ATCC; method in brief: as §1
U-87 MG [24] = assay: Down regulation of C8orf4 gene expression in human U87MG cells at 16 uM incubated for 4 hrs followed by bromouridine addition during last 30 mins of incubation by TRIzol-reagent based Bru-Seq analysis relative to control; format: functional, U-87MG ATCC; method in brief: as §1
U-87 MG [25] = assay: Down regulation of LRRN3 gene expression in human U87MG cells at 16 uM incubated for 4 hrs followed by bromouridine addition during last 30 mins of incubation by TRIzol-reagent based Bru-Seq analysis relative to control; format: functional, U-87MG ATCC; method in brief: as §1
A 172 [26] = assay: Induction of morphological changes in human A172 cells assessed as necroptotic cell death at 20 uM measured after 48 hrs by Giemsa-staining based microscopic analysis; format: functional
U-87 MG [27] = assay: Up regulation of KCNE4 gene expression in human U87MG cells at 16 uM incubated for 4 hrs followed by bromouridine addition during last 30 mins of incubation by TRIzol-reagent based Bru-Seq analysis relative to control; format: functional, U-87MG ATCC; method in brief: as §1

N#Cc1cccc(/C=C/C(=O)c2ccc(O)cc2)c1
Activity (A 172 [1]): Active

CCCCCN(CCCCC)S(=O)(=O)c1ccc(C(=O)/C=C/c2cccc(C#N)c2)cc1
fold change (FC) (U-87 MG [2]): 20 | fold change (FC) (U-87 MG [3]): 26.9 | fold change (FC) (U-87 MG [4]): 2.6 | fold change (FC) (U-87 MG [5]): 2.7 | fold change (FC) (U-87 MG [6]): 27 | fold change (FC) (U-87 MG [7]): 3.6 | fold change (FC) (U-87 MG [8]): 3.1 | fold change (FC) (U-87 MG [9]): 2.9 | fold change (FC) (U-87 MG [10]): 2.3 | fold change (FC) (U-87 MG [11]): 8.6 | fold change (FC) (U-87 MG [12]): 2.3 | fold change (FC) (U-87 MG [13]): 2.6 | fold change (FC) (U-87 MG [14]): 3.1 | fold change (FC) (U-87 MG [15]): 464.7 | fold change (FC) (U-87 MG [16]): 17.1 | fold change (FC) (U-87 MG [17]): 16.9 | log2FC (U-87 MG [18]): 2.72 | fold change (FC) (U-87 MG [19]): 18.9

COC(=O)c1cccc(/C=C/C(=O)c2cccc(O)c2)c1
fold change (FC) (U-87 MG [20]): 2.7 | fold change (FC) (U-87 MG [21]): 2.6 | fold change (FC) (U-87 MG [22]): 5.4 | fold change (FC) (U-87 MG [23]): 3.8 | fold change (FC) (U-87 MG [24]): 4.7 | fold change (FC) (U-87 MG [25]): 3.6 | Activity (A 172 [26]): Active | fold change (FC) (U-87 MG [27]): 5.1
